NPY-Y1 PAM-ag – potentiates or activates human NPY-Y1 receptor | P25929 | NPY-Y1 expressing cells, potentiator/agonist activation | activation, % at 3.6 µM | 220,000 compounds, 0.37% hits; in the data active = activation above about 33%, passing the limit was not always enough;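 also: cells stimulated with NPY at EC10 then isoproterenol at EC100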
NPY Y2 blocker – antagonists of human neuropeptide Y receptor Y2; P49146; inhibition, % at 2.7 µM; NPY-Y2 expressing cells, antagonist mode; 140,000 compounds, 0.99% hits; in the data active = inhibition above about 17%
Target sequence (P49146 whole entry, looked up): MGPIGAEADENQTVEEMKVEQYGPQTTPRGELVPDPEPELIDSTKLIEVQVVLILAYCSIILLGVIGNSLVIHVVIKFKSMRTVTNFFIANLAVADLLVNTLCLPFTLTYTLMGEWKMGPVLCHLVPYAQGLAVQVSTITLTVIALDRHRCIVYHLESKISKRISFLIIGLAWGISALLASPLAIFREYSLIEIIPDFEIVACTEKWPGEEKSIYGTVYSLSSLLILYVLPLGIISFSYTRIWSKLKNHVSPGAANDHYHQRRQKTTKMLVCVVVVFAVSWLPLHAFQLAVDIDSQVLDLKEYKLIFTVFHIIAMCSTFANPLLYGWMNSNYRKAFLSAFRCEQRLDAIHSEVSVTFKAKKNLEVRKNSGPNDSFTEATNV
Hsp70 activator – switches on Hsp70 transcription. HeLa Hsp70 promoter luciferase reporter, luminescence; scaled: vehicle 0, proteasome-inhibitor control 100%. activation, % at 10 µM. 200,000 compounds, 0.04% hits;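 active = activation above the mean across all tested compounds plus 3 SD, cutoff set per campaign, cut at about 5.5% in these data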
Wee1 degr inh – human Wee1 degradation inhibition, primary screen | HeLa Luc-Wee1K328M stability, luciferase luminescence; 100% = proteasome inhibitor MG132 effect | reporter increase, % at 5 µM | 220,000 compounds, 1.2% hits;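 active = activation above the mean of all tested compounds plus 3 SD, set per screening run, cut at about 8.8% in these data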;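 also: cells exposed to compound for 20 h before luminescence read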
NPY-Y1 antag – antagonists of human neuropeptide Y receptor Y1. inhibition, % at 3.6 µM. 200,000 compounds, 1% hits. HEK293-CNG Y1 cells, membrane potential fluorescence; NPY at EC95, then isoproterenol. AID 1040;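 active = inhibition above the campaign mean inhibition of all tested compounds plus 3 SD, cut at about 20% in these data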
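Test system – HEK293 Y1/CNG channel cell line · Also added – NPY agonist 25 nM, then isoproterenol 1 µM plus Ro 20-1724 25 µM · Compound dosing – one concentration, 3.6 µM, in 0.4% DMSO · Schedule – compound incubation 1 h at room temperature, readout 45 min post-stimulation · Technique – fluorescence, membrane potential probe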
NPY-Y2 PAM-ag – potentiators or agonists of human neuropeptide Y receptor Y2 | 220,000 compounds, 0.45% hits | cells expressing NPY-Y2, potentiator/agonist read-out | activation, % at 3.6 µM | AID 1359; in the data active = activation above about 27%;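 also: cells stimulated with NPY near EC25 plus isoproterenol at EC100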
Hits are given with their value; . = inactive; / = no result shown. This is a sample that favours compounds with a hit; in the whole collection about 3% have one here.

SMILES | NPY-Y1 PAM-ag | NPY Y2 blocker | Hsp70 activator | Wee1 degr inh | NPY-Y1 antag | NPY-Y2 PAM-ag
Cc1ccc(-c2cc3c(nn2)-c2ccccc2C3=O)cc1 | . | / | / | . | / | .
O=C1c2c([N+](=O)[O-])cc([N+](=O)[O-])cc2S(=O)N1Cc1ccccc1 (stereo not given) | . | / | . | . | . | .
O=C(CCCCCN1C(=O)c2cccc3cccc(c23)C1=O)NCCO | . | / | . | . | . | .
CC(C)c1nc2c(c(=O)c3ccccc3n2C)c(=O)n1CCc1ccccc1 | . | / | / | 10 | / | .
COC(=O)c1cccc(NC(=O)CSc2nnc(C)n2C)c1 | . | / | . | . | . | .
Cc1cccc(NC(=O)CCCSc2nc3ccccc3[nH]2)c1 | . | . | . | 10 | . | .
COCCNC(=O)Cn1cnc([N+](=O)[O-])n1 | . | / | . | 9.6 | . | .
Cc1ccc(NC(=O)C2CCCN2S(=O)(=O)c2ccc3c(c2)n(C)c(=O)c(=O)n3C)c(C)c1 (stereo not given) | . | / | / | . | / | .
CC1(C)C(=O)OC(c2c3ccccc3cc3ccccc23)C(C)(C)C1=O (stereo not given) | . | / | / | . | / | .
Cc1nc2sc(C#N)c(N)c2c2c1CCCC2 | . | 25.0 | . | . | 21.7 | .
NC(=O)NC(=O)COC(=O)c1ccccc1OCc1ccc(F)cc1 | . | / | / | . | / | .
O=C(/C=C/Nc1ccc(S(=O)(=O)Nc2ncccn2)cc1)c1ccc2ccccc2c1 | . | / | / | . | / | .
CC1CC(C)CN(CCOc2ccccc2-c2ccccc2)C1 (stereo not given) | . | 30 | . | . | 34 | .
COC(=O)/C(=N/Nc1ccc(C)cc1)N1CCCc2ccccc21 | . | 19 | . | . | 29 | .
O=C(N/N=C/c1c(Cl)cccc1Cl)c1n[nH]c2c1CCCC2 | . | . | . | 10.0 | . | .
CCCC(=O)Nc1ccccc1NC(=O)c1ccc(OC(C)=O)cc1 | . | / | . | . | . | .
Cn1ncc(Cl)c1C(=O)Nc1cccnc1 | 43 | . | . | . | . | .
CCN(c1ccccc1)S(=O)(=O)c1ccc(Cl)c(NC(=O)CSc2nnc(C)s2)c1 | . | / | . | . | . | .
Cc1cc(C)n(CCCN2C(=O)c3cccc4cccc(c34)C2=O)n1 | . | / | . | . | . | .
N#CC1CC(c2ccccc2)=NN1c1ccccc1[N+](=O)[O-] (stereo not given) | . | / | . | 10 | . | .
Cc1cc(C(=O)Nc2cnc3ccccc3c2)ccc1[N+](=O)[O-] | . | / | . | 9.1 | . | .
COc1cc(N=Nc2cccc(S(N)(=O)=O)c2)c2ccccc2c1N | 61 | / | / | . | / | 52
CCOC(=O)c1nnn(-c2nonc2N)c1COc1cc(C)c(Cl)c(C)c1 | . | . | . | . | 22 | .
COc1ccc(NC(=S)Nc2ccccc2SC)c(OC)c1 | . | / | . | . | . | .
N=C1C(c2nc3ccccc3[nH]2)=C(O)CN1c1ccc(F)cc1 | . | . | . | 9.7 | . | .
SMILES | NPY-Y1 PAM-ag | NPY Y2 blocker | Hsp70 activator | Wee1 degr inh | NPY-Y1 antag | NPY-Y2 PAM-ag
N#CC[n+]1cc(-c2ccc(Cl)cc2)n2c1CCC2 | . | . | . | 8.9 | . | .
CC(C)Cc1cc(C(=O)N2CCCC(CCC(=O)N(C)CCc3ccccn3)C2)no1 (stereo not given) | . | / | . | . | . | .
COc1cc(N)cc(NC(=O)c2ccncc2)c1 | . | . | . | . | . | .
CCCn1nnnc1NCc1ccccc1OCc1cccs1 | . | . | . | . | . | .
Cc1ccc(C)c(S(=O)(=O)NC(CCC(N)=O)C(=O)O)c1 (stereo not given) | . | . | . | . | . | .
CCOc1ccccc1N1C(=O)CC(Sc2n[nH]c(-c3ccccc3)n2)C1=O (stereo not given) | . | / | . | . | . | .
Cc1ccc2oc(=O)c3cc(C(=O)NCc4ccco4)sc3c2c1 | . | 44.7 | . | . | 22.3 | .
COc1cccc(CC(NC(C)=O)C(=O)NC2CCN(S(=O)(=O)c3ccc(F)cc3)CC2)c1OC (stereo not given) | . | / | . | . | . | .
O=C(Nc1ccc(-c2cnco2)cc1)c1ccccc1 | . | / | / | . | / | .
O=C(NCc1cccs1)C1CCCN1C(=O)Nc1ccc(Cl)cc1 (stereo not given) | . | / | . | . | . | .
Cc1ccc(C2CC(C(F)F)n3ncc(C(=O)Nc4c(C)nn(Cc5c(F)cccc5Cl)c4C)c3N2)cc1 (stereo not given) | . | . | . | . | . | .
CCOC(=O)C(C(C)=O)c1c(Br)c(O)c(O)c2c(C(=O)c3ccc(C)cc3)coc12 (stereo not given) | . | . | . | . | . | .
NS(=O)(=O)c1ccc2nc(NC(=O)c3ccncc3)sc2c1 | . | / | . | . | . | .
CC(C)N(CC(=O)Nc1ccc(Cl)cc1C(F)(F)F)C(=O)CCl | . | / | . | . | . | .
c1csc(-c2csc3nc(CN4CCOCC4)nc(NCc4ccc5c(c4)OCO5)c23)c1 | . | 35.8 | . | . | 44.2 | .
CCOC(=O)C1CCN(CC(=O)c2c(C)[nH]c3cc(C)ccc23)CC1 | . | . | . | 10 | . | .
CCOC(=O)C1(CCCc2ccccc2)CCN(C(=O)CCC2=NNC(=O)CC2)CC1 | . | / | . | 11 | . | .
COC(=O)/C(=N/Nc1ccccc1)N1CCCc2ccccc21 | . | 22 | . | . | 29 | .
COc1ccc(CNS(=O)(=O)c2ccc(F)c(C(=O)Nc3ccccc3OC)c2)cc1 | . | / | . | . | . | .
COc1ccccc1N/C=C/C(=C(C#N)C#N)N(C)C | . | / | . | . | . | .
COc1ccc(S(=O)(=O)NC2(C(F)(F)F)N=C(c3ccccc3)NC2=O)cc1 (stereo not given) | . | . | . | . | . | .
COc1cccc(CN(C)C(=O)c2cc(COc3ccc4ncccc4c3)on2)c1 | . | / | . | . | 21 | .
CCOC(=O)c1c(NC(=O)C2COc3ccccc3O2)sc2c1CC(C)(C)NC2(C)C (stereo not given) | . | 21 | . | . | 45 | .
O=C1NN=C(CSc2n[nH]c(=S)s2)CS1 | . | / | . | . | . | .
Cc1ccc(NC(=O)c2cc(N3C(=O)C=CC3=O)ccc2Cl)cc1C | . | . | . | . | . | .
CC1CCN(C(=O)CN2C(=O)c3ccccc3S2(=O)=O)CC1 | . | . | . | 9.3 | . | .
COc1ccccc1CNC(=O)CSc1ccsc1[N+](=O)[O-] | . | / | . | 9.2 | . | .
COc1cccc(CSc2nc3ccccc3[nH]2)c1 | . | . | . | 9.0 | . | .
CCN(CC)CCN(Cc1cc2cc(C)ccc2[nH]c1=O)C(=S)NCc1ccco1 | . | . | . | . | . | .
O=C1C=C(NCc2ccc(Cl)cc2Cl)C2(CCCCC2)O1 | . | 26 | . | . | 26 | .

Screening results as filed in PubChem BioAssay.
